Data set [1] in a line: Inhibition of acetyl-CoA carboxylase in rat skeletal muscle by HPLC. It counts as tissue-based, Muscle tissue.
For data set [2], the species on record is Rattus norvegicus. As to the kind of experiment: Inhibition of acetyl-CoA carboxylase in rat skeletal muscle by HPLC at 10 uM. The data set is classed as tissue-based. The settings on record: Muscle tissue. The procedure, abridged:
(§1)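 Biotinylated enzyme bound on a streptavidin column, eluted with 5 mM biotin, and protein quantified by Bradford. Buffer was 50 mM HEPES pH 7.5, 20 mM MgCl₂, 10 mM tripotassium citrate, 0.075% BSA, 2 mM ATP, 1 mM acetyl-CoA and 17.6 mM NaHCO₃, stopped with 10% perchloric acid. HPLC read-out measured acetyl-CoA loss and/or malonyl-CoA formation.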

Data set [3] is described as follows: (§2) Inhibition of acetyl-CoA carboxylase in rat skeletal muscle by HPLC at 1 uM/L. It counts as tissue-based, Muscle tissue. In short, it runs like this: as §1
Data set [4] is filed under the species Rattus norvegicus. Nature of the data set: Inhibition of acetyl-CoA carboxylase in rat skeletal muscle by HPLC at 5 uM. It counts as tissue-based. The settings on record: Muscle tissue. In short, it runs like this:
as §1

For data set [5], the species on record is Rattus norvegicus. Described as §2. The data set is classed as tissue-based. Particulars: Muscle tissue. The procedure, abridged: as §1
Data set [6] in a line: Membrane permeability at pH 6.8 by PAMPA. The settings on record: read-out: permeability. The data set is classed as ADME. (In PAMPA a lipid-coated filter parts donor from acceptor wells.)
The test system of another data set is Mus musculus. As to the kind of experiment: Reduction in respiratory quotient in ip dosed C57BL/6J mouse administered once a day for 8 days measured after 24 hrs of day 7 acclimatization in presence of high carbohydrate. The data set is classed as functional, organism-based. The procedure, abridged: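 C57BL/6J mice aged 7–8 weeks on normal chow (carbohydrate 64%, fat 7%, protein 20%), n = 8 per group, got vehicle or 30 or 60 mg/kg ip once daily for 8 days. After 24 h cage acclimatization from day 7, O₂ consumption and CO₂ production were recorded immediately post-dose. The first 30 min were excluded, and RQ was averaged over the initial 8 h and compared by Student's t test.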

Some results are limits rather than exact numbers.

What is called IC50 is the concentration that gives 50% inhibition. What is called inhibition is the share of the control response that was lost under treatment. A lower inhibition goes with a response near the control.

For `CC1COCC(C)N1c1ccc2c(c1)OC1(CCN(C(=O)c3cc(-c4ccccc4)nc(-c4ccccc4)c3)CC1)CC2=O` (centres undefined), the half-inhibitory concentration (IC50) in data set [1] is 0.059 µM. Moreover, the inhibition in the data set filed under Rattus norvegicus [2] was greater than 90%.

Compound `O=C(c1c2ccccc2cc2ccccc12)N1CCC(N2CCC[C@@H](C(=O)N3CCOCC3)C2)CC1` came in with an inhibition in the data set listed under Rattus norvegicus [2] greater than 90%. `CCCC(=O)N(C)c1ccc2c(c1)C(=O)C(C)(C)C1(CCN(C(=O)c3cc(-c4ccccc4)nc(-c4ccccc4)c3)CC1)O2` gave an inhibition in the data set filed under Rattus norvegicus [2] of 83%. Still for that read-out and setting: with `O=C1CC2(CCN(C(=O)N3c4ccccc4CCc4ccccc43)CC2)Oc2ccc(N3CCOCC3)cc21` the figure was 7%. Take `Cc1cc2c(cc1N1CCOCC1)C(=O)CC1(CCN(C(=O)c3cc(-c4ccccc4)nc(-c4ccccc4)c3)CC1)O2`: in data set [1], half-maximal inhibition (IC50) was put at 0.002 µM. Moreover, in the data set listed under Rattus norvegicus [2], the inhibition was greater than 90%.

`O=C1CC2(CCN(C(=O)c3cc(-c4ccccc4)nc(-c4ccccc4)c3)CC2)Oc2ccc(N3CCOCC3)cc21` had a half-maximal inhibitory concentration (IC50) in data set [1] of 0.006 µM. The inhibition in the data set filed under Rattus norvegicus [2] was greater than 90%.

Consider `O=C1CC2(CCN(C(=O)N3c4ccccc4Oc4ccccc43)CC2)Oc2cc(N3CCOCC3)ccc21`, for which, in data set [3], half-maximal inhibition (IC50) was put at 0.208 µM. Still for that read-out and setting: the same measure for `O=C1CC2(CCN(C(=O)N3c4ccccc4Oc4ccccc43)CC2)Oc2ccc(N3CCOCC3)cc21`: 0.099 µM. In turn, `CN1CCN(c2ccc3c(c2)OC2(CCN(C(=O)c4cc(-c5ccccc5)nc(-c5ccccc5)c4)CC2)CC3=O)CC1` returned an IC50 in data set [1] of 0.027 µM. For the same compound, the inhibition in the data set listed under Rattus norvegicus [2] is greater than 90%.

As to `CCCC(=O)Nc1ccc2c(c1)C(=O)CC1(CCN(C(=O)N3c4ccccc4Oc4ccccc43)CC1)O2`, half-maximal inhibition in data set [3] (IC50) was put at 0.101 µM.

For the compound `CCCC(=O)Nc1ccc2c(c1)C(=O)CC1(CCN(C(=O)N3c4ccccc4CCc4ccccc43)CC1)O2`, in the data set filed under Rattus norvegicus [2], the inhibition is 4%.

In the case of `CC1(C)C(=O)c2ccccc2OC12CCN(C(=O)c1cc(-c3ccccc3)nc(-c3ccccc3)c1)CC2`, in the data set filed under Rattus norvegicus [2], the inhibition came out at 44%. As for `O=C1CC2(CCN(C(=O)c3cc(-c4ccccc4)nc(-c4ccccc4)c3)CC2)Oc2cc(N3CCOCC3)ccc21`, in data set [1], the IC50 stood at 0.026 µM. The compound further returned an inhibition in the data set filed under Rattus norvegicus [2] greater than 90%. The corresponding values for `O=C1CC2(CCN(C(=O)c3cc(-c4ccccc4)nc(-c4ccccc4)c3)CC2)Oc2cc(N3CCCC3)ccc21` are 0.061 µM and greater than 90%.

For the compound `O=C1CC2(CCN(C(=O)N3c4ccccc4Oc4ccccc43)CC2)Oc2ccccc21`, the inhibition in the data set filed under Rattus norvegicus [4] was 51%. With `O=C1CC2(CCN(C(=O)N3c4ccccc4Sc4ccccc43)CC2)Oc2ccc(N3CCOCC3)cc21`, the inhibition in the data set listed under Rattus norvegicus [2] was determined as 64%.

Compound `COc1cc(C(=O)N2CCC3(CC2)CC(=O)c2cc(Nc4ccnn4C)ccc2O3)nc2c(OC)cccc12` returned an inhibition in the data set filed under Rattus norvegicus [5] of 100%. `COc1cc(C(=O)N2CCC3(CC2)CC(=O)c2cc(-c4nc[nH]n4)ccc2O3)nc2c(OC)cccc12` gave an inhibition in the data set listed under Rattus norvegicus [5] of 100%. `O=C1CC2(CCN(C(=O)c3cc(-c4ccccc4)nc(-c4ccccc4)c3)CC2)Oc2cc(N3CCCCC3)ccc21` came in with an IC50 in data set [1] of 0.036 µM. Moreover, in the data set listed under Rattus norvegicus [2], the inhibition is greater than 90%.

Turning to `O=C1CC2(CCN(C(=O)N3c4ccccc4Sc4ccccc43)CC2)Oc2ccccc21`, the inhibition in the data set filed under Rattus norvegicus [2] was 16%. In the case of `O=C1CC2(CCN(C(=O)c3cc(-c4ccccc4)nc(-c4ccccc4)c3)CC2)Oc2ccc(N3CCCC3=O)cc21`, the concentration for half-maximal inhibition (IC50) in data set [1] is 0.014 µM. The inhibition in the data set filed under Rattus norvegicus [2] is greater than 90%. For the same compound, the Papp in data set [6] was determined as 26.8 ×10⁻⁶ cm/s. Further, in the data set with Mus musculus, the Activity entry is “Dose-dependent effect”.

For `O=C1CC2(CCN(C(=O)c3cc(-c4ccccc4)nc(-c4ccccc4)c3)CC2)Oc2ccccc21`, the 50% inhibitory concentration (IC50) in data set [1] worked out at 1.2 µM. Moreover, the inhibition in the data set filed under Rattus norvegicus [2] is greater than 90%.

Compound `CC(=O)N[C@H](C)C#Cc1ccc2c(c1)C(=O)CC1(CCN(C(=O)c3cc(-c4ccccc4)nc(-c4ccccc4)c3)CC1)O2` yielded a half-inhibitory concentration (IC50) in data set [1] of 0.061 µM. Also, the inhibition in the data set filed under Rattus norvegicus [2] was greater than 90%. Consider `O=C1CC2(CCN(C(=O)N3c4ccccc4Oc4ccccc43)CC2)Oc2ccc(N3CCCC3=O)cc21`, for which the concentration for half-maximal inhibition (IC50) in data set [3] was determined as 0.236 µM. `CCCC(=O)Nc1ccc2c(c1)C(=O)CC1(CCN(C(=O)c3cc(-c4ccccc4)nc(-c4ccccc4)c3)CC1)O2` registered an IC50 in data set [1] of 0.006 µM. In the data set listed under Rattus norvegicus [2], this compound came in with an inhibition greater than 90%. For the compound `CCCC(=O)Nc1ccc2c(c1)C(=O)CC1(CCN(C(=O)N3c4ccccc4Sc4ccccc43)CC1)O2`, the inhibition in the data set listed under Rattus norvegicus [2] came to 48%.

The values are drawn from ChEMBL document CHEMBL1143266, “Synthesis of spiro[chroman-2,4'-piperidin]-4-one derivatives as acetyl-CoA carboxylase inhibitors” (Bioorg Med Chem Lett, 2009).
